Molecules are shown by their SMILES.

This is an account of results in ChEMBL document CHEMBL4513216, “Probing the Open Global Health Chemical Diversity Library for Multistage-Active Starting Points for Next-Generation Antimalarials” (ACS Infect Dis, 2020).

The test system of one series is HepG2. The experiment in a line: (§1) Toxicity liver stage against HepG2, at 10uM. Also on record: test concentration 10 uM, cell line HepG2-A16-CD81EGFP. It counts as cell-based. The note with it: human, hepg2, 10 µM; 10 µM. Put shortly: (§2)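 Uninfected HepG2-A16-CD81EGFP cells, 3 × 10^3 per well, 1536-well, plated on prespotted compound at 10 μM final, parasite-free screening media added to match infected plates; puromycin 10 μM positive, DMSO 0.5% negative; run in parallel with 48 h PbLuc assay at 37 °C, 5% CO2; viability by CellTiter-Glo luminescence, normalized to controls.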

Series [1] in a line: as §1. It counts as cell-based. Also on record: test concentration 10 uM, cell line HepG2-A16-CD81EGFP. The note with it: human, HepG2-A16-CD81EGFP cells; read-out: INHIBITION
Put shortly: as §2

With `CCc1c(C)nn2c(O)cc(C3CCN(C(=O)c4ccccn4)C3)nc12` (centres undefined), the INHIBITION with HepG2 turned out to be 4.85%. Also, the cytotoxicity at 10 µM in series [1] was 6.7%.
Consider `O=C(NCc1ccc(F)cc1)NCC(O)(c1cccs1)C1CC1` (centres undefined), for which, in series [1], the cytotoxicity at 10 µM is -1.13%.
Consider `O=C(CCc1ccsc1)N1CCCCC1Cn1cccn1` (centres undefined), for which the cytotoxicity at 10 µM in series [1] was -5.78%.
Still for that read-out and setting: next, `CCn1nc(C)c2nc(C)nc(NCCc3ccccc3)c21`: 25.2%; `CN(C)C(=O)N1CCc2c(nnn2C)C1COCC1CC1` (centres undefined): 12.6%.
The same measure, in the same setting: next, `CCc1cnc(NCc2ccccc2Cn2cccn2)nc1`: -2.45%; `CC(C)c1nccn1Cc1cc(C(=O)NCC(F)(F)F)n[nH]1`: 3.73%.
The same measure, in the same setting: next, `CC(=O)NC1CCCN(C(=O)NCc2ccc(-c3ccn[nH]3)cc2)C1` (centres undefined): -7.84%; `O=c1ncn(-c2cccc(F)c2)c2ncccc12`: 4.19%.
In the case of `COc1ccc(C)cc1C(=O)NC(CC(=O)O)c1cccs1` (centres undefined), the cytotoxicity at 10 µM in series [1] is -16.3%.
Still for that read-out and setting: next, `Cc1ccc(F)c(C(=O)N2CCN(S(C)(=O)=O)[C@@H](C)C2)c1`: -10.3%; `CCS(=O)(=O)N1Cc2nccn2CC(COc2cccnc2)C1` (centres undefined): -2.34%.
Still for that read-out and setting: next, `Cc1cc(NC(=O)CN2CCn3c(nnc3C(C)C)C2)no1`: -1.11%; `CC(C)CCNC(=O)NC(C)c1nncn1C` (centres undefined): -9.9%; `O=C1C[C@H]2[C@@H](CCN2C(=O)Cc2cccs2)N1CC1CC1`: 3.2%.
Still for that read-out and setting: next, `Cc1nn(C)c2ncc(S(=O)(=O)N3CCCN4CCCC4C3)cc12` (centres undefined): -0.334%; `CC(=O)N1CCC(n2ccc(-c3cnc(N4CCOCC4)nc3)n2)CC1`: -10.4%.
Take `O=C(NCCCOC1CCOC1)NC(C1CC1)C1CC1` (centres undefined): the cytotoxicity at 10 µM in series [1] is -5.36%.
The same measure, in the same setting: next, `CCN1CCCC1(C)c1nc(C)cc(N)n1` (centres undefined): -2.17%.
Still for that read-out and setting: next, `CCOCCCC(=O)N1CCCC1c1nc(-c2ccccc2F)c[nH]1` (centres undefined): 12.5%; `N#Cc1cn(CC(=O)NC2CC2)c2ccc(Br)cc2c1=O`: 27.4%; `Cc1ccnn1CC(=O)N(C)Cc1ccc(-n2cccn2)cc1`: 0.0616%.
Still for that read-out and setting: next, `CCc1nc2ccccc2c(=O)n1CC1(O)CCN(C(=O)COC)CC1`: -2.76%; `CS(=O)(=O)N1C[C@H]2CCCN(Cc3nccs3)[C@H]2C1`: -1.65%.
For the molecule `Cc1csc(CNC(=O)NCC(O)c2ccc(F)cc2F)n1` (centres undefined), in series [1], the cytotoxicity at 10 µM is -10.8%.
The same measure, in the same setting: next, `O=C(NCC1CC1)[C@H]1CC[C@@H]2[C@@H](CCN2Cc2ccoc2)O1`: -14.1%.
Still for that read-out and setting: next, `Cc1cccc(OCCC(=O)N2CCN(CC(=O)NC3CC3)CC2)c1C`: 2.22%; `c1cnc(-c2nc(CN3CCCC(Cn4cncn4)C3)cs2)nc1` (centres undefined): -7.91%; `O=C(CC1CCCO1)NCCCC(=O)Nc1ccc(Cl)cc1` (centres undefined): 2.91%.
On the same count and under the same terms, next, `O=C1NCCN(Cc2cccnc2)C1CC(=O)N1CCc2n[nH]cc2C1` (centres undefined): -4.05%; `CC(c1cccnc1)N(C)C(=O)NCCOc1ccc(C#N)cc1` (centres undefined): -6.17%; `CC(C#N)CSc1ccccc1NCC(=O)NCc1cccs1` (centres undefined): 2.13%.
For `O=C1CCSCC(C(=O)N2CCC(O)CC2)N1` (centres undefined), the cytotoxicity at 10 µM in series [1] was -4.2%.
